Experimental data taken from article PMC9050161 (RSC Advances, 2020).

Experiments:
Assay type in all cases: biochemical
CYP2E1 = CYP2E1 (Homo sapiens, UniProt P05181); assay: Inhibition of CYP2E1
Outline: (§1)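 Recombinant human CYPs at 0.1 mg mL−1 protein, each with its probe substrate near Km: coumarin 100 μM (2A6), bupropion 100 μM (2B6), paclitaxel 60 μM (2C8), tolbutamide 200 μM (2C9), mephenytoin 100 μM (2C19), chlorzoxazone 200 μM (2E1). Incubated at 37 °C with or without test compound at 1, 10 or 100 μM. UHPLC-TQD-MS read-out; triplicate.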

UGT1A9 = UGT1A9 (Homo sapiens, UniProt O60656); assay: Inhibition of UGT1A9
Outline: (§2)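 Recombinant human UGTs screened with probe substrates: β-estradiol for UGT1A1, propofol for 1A9, and 4-methylumbelliferone for 1A3, 1A6, 1A7, 1A8, 1A10, 2B4, 2B7, 2B10, 2B15 and 2B17. Incubated at 37 °C without (control) or with test compound at 1, 10 or 100 μM. Glucuronide formation measured relative to control; triplicate.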

CYP2C9 = CYP2C9 (Homo sapiens, UniProt P11712); assay: Inhibition of CYP2C9
Outline: as §1

UGT2B15 = UGT2B15 (Homo sapiens, UniProt P54855); assay: Inhibition of UGT2B15; conditions: PI-103 1, 10 and 100 μM
Outline: as §2

CYP2B6 = target: T1, CYP2B6 (Homo sapiens, UniProt P20813); assay: Inhibition of CYP2B6
T1 sequence (P20813 1-491): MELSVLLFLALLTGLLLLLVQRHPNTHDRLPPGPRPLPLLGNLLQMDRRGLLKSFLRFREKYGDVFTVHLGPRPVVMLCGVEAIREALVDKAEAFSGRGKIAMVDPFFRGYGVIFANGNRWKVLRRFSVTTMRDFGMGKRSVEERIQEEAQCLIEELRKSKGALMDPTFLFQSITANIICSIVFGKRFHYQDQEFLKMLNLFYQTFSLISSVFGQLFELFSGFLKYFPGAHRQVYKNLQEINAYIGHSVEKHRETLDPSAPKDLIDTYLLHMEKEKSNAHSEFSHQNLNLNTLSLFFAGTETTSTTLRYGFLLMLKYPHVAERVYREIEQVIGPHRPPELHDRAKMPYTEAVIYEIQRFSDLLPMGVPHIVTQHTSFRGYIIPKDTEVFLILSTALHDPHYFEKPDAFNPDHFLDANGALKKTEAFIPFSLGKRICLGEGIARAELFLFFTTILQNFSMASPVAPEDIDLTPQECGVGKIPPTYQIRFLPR
Outline: as §1

Sequence of CYP2C9 (P11712 whole entry): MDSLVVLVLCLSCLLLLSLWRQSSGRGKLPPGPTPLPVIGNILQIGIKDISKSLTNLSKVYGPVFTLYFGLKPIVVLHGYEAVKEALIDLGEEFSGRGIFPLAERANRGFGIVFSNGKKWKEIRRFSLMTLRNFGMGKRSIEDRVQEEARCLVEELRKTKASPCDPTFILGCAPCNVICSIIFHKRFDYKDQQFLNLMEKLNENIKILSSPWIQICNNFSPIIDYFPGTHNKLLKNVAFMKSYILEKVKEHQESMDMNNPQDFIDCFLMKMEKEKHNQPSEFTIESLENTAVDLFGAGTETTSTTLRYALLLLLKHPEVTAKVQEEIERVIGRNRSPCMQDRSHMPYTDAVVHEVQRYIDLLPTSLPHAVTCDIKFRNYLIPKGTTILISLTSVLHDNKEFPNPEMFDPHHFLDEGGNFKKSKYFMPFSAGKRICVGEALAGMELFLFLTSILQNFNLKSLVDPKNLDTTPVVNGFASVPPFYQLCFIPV
Sequence of CYP2E1 (P05181 whole entry): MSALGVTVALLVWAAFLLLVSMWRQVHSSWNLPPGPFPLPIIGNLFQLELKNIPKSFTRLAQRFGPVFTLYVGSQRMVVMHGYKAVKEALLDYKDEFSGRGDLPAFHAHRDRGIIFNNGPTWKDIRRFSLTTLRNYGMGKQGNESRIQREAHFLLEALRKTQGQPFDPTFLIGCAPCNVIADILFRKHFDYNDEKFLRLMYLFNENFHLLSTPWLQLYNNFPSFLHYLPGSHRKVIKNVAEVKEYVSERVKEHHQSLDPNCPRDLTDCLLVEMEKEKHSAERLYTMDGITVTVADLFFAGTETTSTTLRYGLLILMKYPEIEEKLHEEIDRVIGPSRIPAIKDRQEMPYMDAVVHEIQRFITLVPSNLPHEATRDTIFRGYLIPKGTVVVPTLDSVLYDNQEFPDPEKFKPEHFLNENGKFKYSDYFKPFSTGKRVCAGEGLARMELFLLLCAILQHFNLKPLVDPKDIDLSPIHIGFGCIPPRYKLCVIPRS
Sequence of UGT2B15 (P54855 24-530): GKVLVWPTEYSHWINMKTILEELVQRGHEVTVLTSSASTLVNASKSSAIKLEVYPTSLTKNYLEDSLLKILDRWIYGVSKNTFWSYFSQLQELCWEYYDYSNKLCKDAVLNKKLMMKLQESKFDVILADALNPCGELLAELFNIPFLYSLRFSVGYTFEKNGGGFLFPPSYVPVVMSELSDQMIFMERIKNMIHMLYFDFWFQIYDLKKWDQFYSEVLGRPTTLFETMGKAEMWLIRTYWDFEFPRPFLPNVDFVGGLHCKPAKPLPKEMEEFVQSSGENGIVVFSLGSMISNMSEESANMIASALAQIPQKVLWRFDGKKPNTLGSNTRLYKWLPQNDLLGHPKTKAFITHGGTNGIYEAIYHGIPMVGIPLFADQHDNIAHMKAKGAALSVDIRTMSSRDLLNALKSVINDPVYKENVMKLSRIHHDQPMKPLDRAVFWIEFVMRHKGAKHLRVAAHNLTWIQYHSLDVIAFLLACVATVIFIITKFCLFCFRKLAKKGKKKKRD
Sequence of UGT1A9 (O60656 26-530): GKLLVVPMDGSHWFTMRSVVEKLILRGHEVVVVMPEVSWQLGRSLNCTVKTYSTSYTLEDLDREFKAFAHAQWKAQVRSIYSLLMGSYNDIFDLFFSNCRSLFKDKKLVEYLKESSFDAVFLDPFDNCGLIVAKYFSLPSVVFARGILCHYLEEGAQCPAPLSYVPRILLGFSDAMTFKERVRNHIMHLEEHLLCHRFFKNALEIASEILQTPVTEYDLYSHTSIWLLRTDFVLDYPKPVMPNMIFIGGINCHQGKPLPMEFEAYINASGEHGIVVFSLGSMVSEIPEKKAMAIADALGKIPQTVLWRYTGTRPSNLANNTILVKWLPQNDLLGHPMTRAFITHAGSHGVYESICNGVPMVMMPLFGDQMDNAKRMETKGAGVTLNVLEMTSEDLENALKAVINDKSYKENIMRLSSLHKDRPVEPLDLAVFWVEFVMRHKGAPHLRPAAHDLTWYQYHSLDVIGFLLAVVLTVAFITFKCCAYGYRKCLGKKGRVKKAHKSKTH

Oc1cccc(-c2nc(N3CCOCC3)c3oc4ncccc4c3n2)c1 [PI-103]
IC50 (CYP2E1): 330 ± 40 nM | Ki (CYP2E1): 250 ± 10 nM | residual activity (CYP2E1; CYP2E1, 100 μM PI-103): 13.69 % of the negative control | Type of inhibition (CYP2E1; CYP2E1, chlorzoxazone): Noncompetitive | IC50 (UGT1A9): 16600 ± 1290 nM | IC50 (CYP2C9): 1160 ± 150 nM | Ki (CYP2C9): 560 ± 120 nM | residual activity (CYP2C9; CYP2C9, 100 μM PI-103): 14.22 % of the negative control | Type of inhibition (CYP2C9; CYP2C9, tolbutamide): Mixed-type | α (CYP2C9; CYP2C9, tolbutamide, mixed-type model (selected)): 2.45 ± 0.94 | inhibitory effect (UGT2B15): negligible | IC50 (CYP2B6): 2250 ± 280 nM | Ki (CYP2B6): 640 ± 220 nM | residual activity (CYP2B6; CYP2B6, 100 μM PI-103): 29.70 % of the negative control | Type of inhibition (CYP2B6; CYP2B6, bupropion): Mixed-type | α (CYP2B6; CYP2B6, bupropion, mixed-type model (selected)): 5.09 ± 4.48
